Reference: ChEMBL document CHEMBL1149206, “P1 and P3 optimization of novel bicycloproline P2 bearing tetrapeptidyl alpha-ketoamide based HCV protease inhibitors” (Bioorg Med Chem Lett, 2004)
Calls of active or inactive are those of the source. The rule behind the calls is not given here.

Legend:
[1] = biological target: Serine protease 1 (Homo sapiens) (UniProt P07477); assay: Inhibitory activity against trypsin at 100 uM concentration; Not significant
[2] = biological target: Kallikrein-1 (Homo sapiens) (UniProt P06870); assay: Inhibitory activity against kallikrein at 100 uM concentration; Not significant
Chain of Kallikrein-1 (Homo sapiens) (P06870 25-262 limits assumed): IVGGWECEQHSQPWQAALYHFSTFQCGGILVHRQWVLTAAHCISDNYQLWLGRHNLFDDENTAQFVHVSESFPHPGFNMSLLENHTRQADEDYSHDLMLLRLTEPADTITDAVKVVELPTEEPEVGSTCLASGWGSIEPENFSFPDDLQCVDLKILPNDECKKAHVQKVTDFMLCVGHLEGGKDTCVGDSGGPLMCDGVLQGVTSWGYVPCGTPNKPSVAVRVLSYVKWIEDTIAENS

Rattus norvegicus [3] = assay: In vivo area under curve in rat plasma exposure after oral administration 50 mg/kg; assay type: ADME, organism-based; design: dose 50 mg/kg, route oral
How it was run: (§1)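 Male Sprague–Dawley rats given a single oral dose of 50 mg/kg as a suspension in a wet granulation vehicle (povidone/lactose/polysorbate). Blood was collected by orbital sinus and terminal cardiac puncture at selected times up to 8 h. Livers were perfused intracardially with saline before sampling. Plasma and liver drug concentrations were measured by LC/MS/MS.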

[4] = biological target: Prothrombin (Homo sapiens) (UniProt P00734); assay: Inhibitory activity against thrombin at 100 uM concentration; Not significant
Rattus norvegicus [5] = assay: In vivo concentration in rat liver exposure 0-8 hour after oral administration 50 mg/kg; assay type: ADME, organism-based; design: dose 50 mg/kg, route oral; how it was run: as §1
[6] = Ratio of cytotoxicity (CC50) to that of replicon (IC50) was determined
How it was run: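 Selectivity index: the IC50 from the XTT cytotoxicity assay in Huh-7 cells divided by the IC50 from a modified HCV subgenomic replicon assay.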

Huh-7 (Homo sapiens) = assay: Cytotoxic activity in liver Huh-7 cells
[7] = In vivo concentration in rat liver exposure 8 hour after oral administration 50 mg/kg; assay type: ADME, organism-based; design: dose 50 mg/kg, route oral; details: read-out: C; how it was run: as §1
[8] = In vivo concentration in rat plasma exposure at 8 hour after oral administration 50 mg/kg; assay type: ADME, organism-based; design: dose 50 mg/kg, route oral; details: read-out: C; how it was run: as §1
Chymotrypsinogen A = Chymotrypsinogen A (Bos taurus, UniProt P00766); assay: Inhibitory activity against Chymotrypsin
How it was run: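 One of a panel of 10 human serine and cysteine proteases (elastase, chymotrypsin, trypsin, kallikrein, plasmin, thrombin, Factor Xa, cathepsins B, G and L).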

[9] = Inhibitory activity against plasmin at 100 uM concentration; Not significant
[10] = Ratio of the concentration of liver to that of IC50 replication was determined; assay type: ADME
Rattus norvegicus [11] = assay: In vivo concentration in rat liver exposure 8 hour after oral administration 50 mg/kg; Below detection limit; assay type: ADME, organism-based; design: dose 50 mg/kg, route oral; how it was run: as §1

Chain of Serine protease 1 (Homo sapiens) (P07477 whole entry): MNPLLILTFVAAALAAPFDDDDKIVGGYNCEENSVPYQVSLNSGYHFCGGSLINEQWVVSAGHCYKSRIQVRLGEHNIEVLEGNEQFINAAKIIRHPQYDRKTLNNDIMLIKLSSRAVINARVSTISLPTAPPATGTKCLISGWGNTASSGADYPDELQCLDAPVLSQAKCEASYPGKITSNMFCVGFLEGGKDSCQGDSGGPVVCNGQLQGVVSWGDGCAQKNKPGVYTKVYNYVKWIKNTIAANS

## CCCC(NC(=O)[C@@H]1[C@H]2CCC[C@H]2CN1C(=O)[C@@H](NC(=O)[C@@H](NC(=O)c1cnccn1)C(C)C)C(C)C)C(=O)C(=O)NC1CC1 (stereo partly drawn)
[1]
  inhibition: inactive
[2]
  inhibition: inactive
Rattus norvegicus [3]
  AUC: 2860 ng·h/mL
[4]
  inhibition: inactive
Rattus norvegicus [5]
  Caverage: 6.29 µM

## CC(C)[C@H](NC(=O)c1cnccn1)C(=O)N[C@H](C(=O)N1C[C@@H]2CCC[C@@H]2[C@H]1C(=O)N[C@@H](CC(F)F)C(=O)C(=O)N[C@@H](C)c1ccccc1)C(C)(C)C
[6]
  Ratio: > 159
Huh-7 (Homo sapiens)
  CC50: > 100 µM

## CC(C)[C@H](NC(=O)c1cnccn1)C(=O)N[C@H](C(=O)N1C[C@@H]2CCC[C@@H]2[C@H]1C(=O)N[C@@H](CC(F)F)C(=O)C(=O)NC1CC1)C(C)(C)C
[1]
  inhibition: inactive
[2]
  inhibition: inactive
[7]
  concentration at 8 h: 0.67 µM
Rattus norvegicus [3]
  AUC: 1880 ng·h/mL
[8]
  concentration at 8 h: 40 ng/mL
[4]
  inhibition: inactive
Rattus norvegicus [5]
  Caverage: 3.64 µM

## CC(C)[C@H](NC(=O)c1cnccn1)C(=O)N[C@H](C(=O)N1C[C@@H]2CCC[C@@H]2[C@H]1C(=O)N[C@@H](CC(F)F)C(=O)C(=O)N[C@@H](C)c1ccccc1)C(C)C
[6]
  Ratio: > 110
Huh-7 (Homo sapiens)
  CC50: > 100 µM

## CCC[C@H](NC(=O)[C@@H]1[C@H]2CCC[C@H]2CN1C(=O)[C@@H](NC(=O)[C@@H](NC(=O)c1cnccn1)C(C)C)C(C)(C)C)C(=O)C(=O)NC(C)CC (stereo partly drawn)
[1]
  inhibition: inactive
[2]
  inhibition: inactive
Chymotrypsinogen A
  IC50: > 100 µM
[7]
  concentration at 8 h: 8.68 µM
[6]
  Ratio: > 29
[9]
  inhibition: inactive
Rattus norvegicus [3]
  AUC: 22300 ng·h/mL
[8]
  concentration at 8 h: 920 ng/mL
[4]
  inhibition: inactive
[10]
  Ratio: 4
Huh-7 (Homo sapiens)
  CC50: > 100 µM
Rattus norvegicus [5]
  Caverage: 14 µM

## CCC[C@H](NC(=O)[C@@H]1[C@H]2CCC[C@H]2CN1C(=O)[C@@H](NC(=O)[C@@H](NC(=O)c1cnccn1)C(C)C)C(C)(C)C)C(=O)C(=O)N[C@@H](C)c1ccccc1
[1]
  inhibition: inactive
[2]
  inhibition: inactive
[4]
  inhibition: inactive

## CCC(C)NC(=O)C(=O)[C@H](CC(F)F)NC(=O)[C@@H]1[C@H]2CCC[C@H]2CN1C(=O)[C@@H](NC(=O)[C@@H](NC(=O)c1cnccn1)C(C)C)C(C)(C)C (stereo partly drawn)
[6]
  Ratio: > 38
Huh-7 (Homo sapiens)
  CC50: > 100 µM

## CC(C)[C@H](NC(=O)c1cnccn1)C(=O)N[C@H](C(=O)N1C[C@@H]2CCC[C@@H]2[C@H]1C(=O)NC(CC(F)F)C(=O)C(=O)NC1CC1)C(C)C (stereo partly drawn)
[6]
  Ratio: > 26
Rattus norvegicus [3]
  AUC: 145 ng·h/mL
[8]
  concentration at 8 h: 20 ng/mL
Rattus norvegicus [11]
  C: Below detection limit
[10]
  Ratio: <= 0.23
Huh-7 (Homo sapiens)
  CC50: > 100 µM
Rattus norvegicus [5]
  Caverage: </- 0.88 uM

## CCC[C@H](NC(=O)[C@@H]1[C@H]2CCC[C@H]2CN1C(=O)[C@@H](NC(=O)[C@@H](NC(=O)c1cnccn1)C(C)C)C(C)(C)C)C(=O)C(=O)NC1CC1
[1]
  inhibition: inactive
[2]
  inhibition: inactive
Chymotrypsinogen A
  IC50: > 100 µM
[7]
  concentration at 8 h: 3.67 µM
Rattus norvegicus [3]
  AUC: 25800 ng·h/mL
[8]
  concentration at 8 h: 520 ng/mL
[4]
  inhibition: inactive
Rattus norvegicus [5]
  Caverage: 16 µM
